In PMC3065020 (Journal of nuclear medicine : official publication, Society …, 2009):

Assays:
In vivo biodistribution = assay: In vivo biodistribution; parameters: species or system mouse; conditions: for Brain uptake at 2 min after injection / Brain uptake at 60 min after injection: intravenous tracer dose of the metabolite; for Brain concentration at 2 min / Brain concentration at 60 min: intravenous
Method in brief: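 CD-1 mice (20–26 g, male and female) received 370 kBq (10 µCi) of radiotracer in 10% ethanol/90% saline with 0.5% ascorbic acid by tail vein. Mice were killed by cardiac puncture under isoflurane at 2, 60, 120 and 180 min, with 3 animals per time point. Organs were weighed and γ-counted, and percentage dose was calculated against diluted aliquots of the injectate. Separately prepared labelled metabolites were also tested in healthy mice.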

[1] = In vivo metabolism in mice
Method in brief: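 Healthy mice received 370–555 MBq (10–15 mCi) of radiotracer by tail vein and were killed at 2, 10, 30 or 60 min. Plasma was separated by centrifugation (3,000 rpm, 2 min) and mixed with an equal volume of acetonitrile. After spinning at 5,000 rpm for 5 min, the supernatant was run on C18 HPLC (0.1% TFA water/acetonitrile gradient, 1 mL/min) with radioactivity detection. Metabolites were identified by LC/MS.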

[2] = target: T1, Aβ aggregates in postmortem AD brain homogenates (Homo sapiens, UniProt P05067); assay: Competitive binding assay against ^18F-AV-45 in postmortem AD brain homogenates; conditions: read-out: Inhibition constant (Ki) against binding of ^18F-AV-45 to Aβ aggregates, radioligand ^18F-AV-45, 2 h at 37°C
[3] = target: T1, Aβ aggregates in postmortem AD brain homogenates; assay type: binding
[4] = Small-animal PET of monkey brain; assay type: in vivo, rhesus monkey
Method in brief: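 A young adult female rhesus monkey (6.65 kg) was intubated and kept under isoflurane, with a hindlimb venous catheter. After a transmission scan, it received 173.9 MBq (4.7 mCi; 71,262 MBq/mmol) of radiotracer in 3 mL of 95% saline/5% ethanol as a 1-min bolus. Emission data were collected for 90 min, corrected for attenuation and scatter, and reconstructed by 3D MAP. Manual volumetric ROIs (striatum, thalamus, cortex, white matter), drawn on the summed 60–90-min image, gave time–activity curves.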

[5] = target: T1, Aβ aggregates in postmortem AD brain homogenates; assay: Saturation binding of ^18F-AV-45 in postmortem AD brain homogenates
Method in brief: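 Gray matter from frozen AD brains was homogenized in PBS, diluted to 50–100 mg/mL and stored at −80°C. Saturation binding was run on 4 different AD brain homogenates. Binding was analysed by Scatchard plot with nonlinear regression, and Bmax was expressed as fmol/mg protein.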

[6] = target: Aβ plaques in AD brain sections (Homo sapiens, UniProt P05067); assay: In vitro autoradiography of postmortem human brain sections; assay type: binding; conditions: tracer 0.3 nM, 1 h
Method in brief: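 Frozen brains from AD and control subjects were cut into 20-µm sections. Sections were incubated for 1 h with 0.3 nM radiotracer in 40% ethanol. They were then washed twice for 2 min in saturated Li2CO3 in 40% ethanol, once for 2 min in 40% ethanol, and rinsed in water for 30 s. Dried sections were exposed to film for 12–18 h, and the images were digitized.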

T1 sequence (P05067 672-713 limits assumed): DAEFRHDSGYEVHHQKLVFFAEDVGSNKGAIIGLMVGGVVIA
Sequence of Aβ plaques in AD brain sections (P05067 672-713 limits assumed): as above

In the case of `CC(=O)N(C)c1ccc(/C=C/c2ccc(OCCOCCOCC[18F])nc2)cc1` [^18F-AV-267], the “Brain uptake at 2 min after injection” value (In vivo biodistribution; healthy mice) is reported as 3.3 %ID/g and the “Brain uptake at 60 min after injection” value (In vivo biodistribution; healthy mice) is reported as 1.8 %ID/g.
In the case of `Nc1ccc(C=Cc2ccc(OCCOCCOCCF)nc2)cc1` [^18F-AV-160], the “Brain uptake at 2 min after injection” value (In vivo biodistribution; healthy mice) is reported as 4.5 %ID/g, the “Brain uptake at 60 min after injection” value (In vivo biodistribution; healthy mice) is reported as 1.8 %ID/g and the “Metabolite share in plasma” value ([1]; mouse plasma, 30 min after intravenous injection of ^18F-AV-45) is reported as “about 48%”.
With `CC(=O)N(C)c1ccc(/C=C/c2ccc(OCCOCCOCCF)nc2)cc1` [^18F-AV-267] the Ki [2] was 398 ± 45 nM.
`CNc1ccc(/C=C/c2ccc(OCCOCCOCCF)nc2)cc1` [^18F-AV-45, (E)-4-(2-(6-(2-(2-(2-^18F-fluoroethoxy)ethoxy)ethoxy)pyridin-3-yl)vinyl)-N-methyl benzenamine] showed a Kd ([3]; read-out: Kd = Koff/Kon, derived from kinetic measurement) of 1.31 nM.
For `CNc1ccc(/C=C/c2ccc(OCCOCCOCC[18F])nc2)cc1` [^18F-AV-45, (E)-4-(2-(6-(2-(2-(2-^18F-fluoroethoxy)ethoxy)ethoxy)pyridin-3-yl)vinyl)-N-methyl benzenamine], the Koff ([3]; dissociation from Aβ aggregates, AD brain homogenates) was 0.00075 ± 0.0001 s⁻¹, the “Specific binding or retention in healthy monkey brain” value ([4]; healthy rhesus monkey, no Aβ plaques) was “did not display any specific binding or prolonged retention in the brain” and the “Time of peak activity in cortex” value ([4]; rhesus monkey, intravenous 173.9 MBq) was 7 min. For the same compound, the “Injected dose localized in the brain at the peak” value ([4]; rhesus monkey, intravenous 173.9 MBq, estimated) was “about 4.4 % of the injected dose”, the “Brain concentration at 2 min” value (In vivo biodistribution; female healthy mice, 2 min after administration (peak)) was 6.23 %ID/g and the “Brain concentration at 60 min” value (In vivo biodistribution; female healthy mice) was 1.84 %ID/g. The “Initial brain uptake of parent relative to either of its metabolites” value (In vivo biodistribution; healthy mice, initial uptake) was 1.5 fold, the “Brain concentration at 2 min” value (In vivo biodistribution; male healthy mice, 2 min after administration) was 7.33 %ID/g and the “Brain concentration at 60 min” value (In vivo biodistribution; male healthy mice) was 1.88 %ID/g. For the same compound, the “Biologic T1/2 in mouse plasma” value ([1]; intravenous, estimated) was “less than 30 min”, the “Parent remaining in plasma” value ([1]; mouse plasma, 30 min after intravenous injection) was 30% and the “Bmax (saturation binding), average” value ([5]; average of 4 different AD brain homogenates) was 8,811 ± 1,643 fmol/mg protein. The “Bmax (saturation binding), representative example” value ([5]; representative AD brain homogenate, Figure 2) was 7,215 fmol/mg of protein, the “Labeling of AD brain sections containing Aβ plaques (autoradiogram)” value ([6]; AD brain sections) was “highly dense labeling” and the “Labeling of brain sections of control subjects (autoradiogram)” value ([6]; control subject brain sections) was “no specific labeling”.
